Many of the other results were omitted from the sample, so hits are more common in it than they were.
Insulin prom act: activators of insulin promoter-driven GFP, primary screen, imaging, TRM-6 cells (human fetal islet line), eGFP reporter, cell count; activation, % at 2 µM; plate-scaled: unstimulated 0, stimulated control 100; 130,000 tested, 0.81% active;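 active = activation at 2 µM above a set limit, confirmed on inspection of the cell images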;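 also: share of cells whose green reporter signal exceeds an intensity cutoff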
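Test system: TRM-6 insulin promoter–eGFP reporter cells / Quantity: 1,000 cells per well / Reagent: tamoxifen inducer, 0.75 µM, in seeding medium / Compound dosing: 2 µM final, single concentration / Schedule: overnight tamoxifen, then two-day compound incubation at 37 °C / Measured by: automated fluorescence imaging of paraformaldehyde-fixed, Hoechst-counterstained cells, green channel / Read-out: percent activation from GFP-positive cell fraction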
Starred values were filed as active, the others as inactive.

SMILES	Insulin prom act
CN(C)Cc1ccccc1Sc1ccc(Br)cc1	3
CCN(C(=O)c1cn(C)c(=O)c2cc(OC)c(OC)cc12)c1ccccc1C	-81
CC(Cc1ccccc1)C(=O)NCc1ccncc1 (stereo unspecified)	-5
Cc1cc2cc(C=C(C#N)C#N)c(Cl)nc2cc1C	-7
O=C(NC(Cc1ccccc1)C(=O)O)/C(=C\c1ccc(F)cc1)NC(=O)c1ccccc1 (stereo unspecified)	0
CC(=O)NC1C(Oc2ccc3c(C)cc(=O)oc3c2)OC(COC(C)=O)C(OC(C)=O)C1OC(C)=O (stereo unspecified)	-8
CCOC(=O)Cc1csc(/N=C/c2c(O)n(-c3ccc(C)c(C)c3)c(=O)c3ccccc23)n1	6
Cc1cc(C)c[n+](-c2[nH]c(=O)sc2/C=N/NC([S-])=Nc2ccccc2)c1	103
O=C1c2ccccc2C(=O)N1CC(O)CN1CCOCC1 (stereo unspecified)	533*
N#Cc1cccc(NCC(=O)Nc2ccc3c(c2)OCCO3)c1	-8
Cc1ccc2c(Cl)cc(Cl)c(OCC(=O)Nc3cc(C)on3)c2n1	3
c1ccc2c(c1)OCCOCCOCCOCCOc1ccccc1OCCOCCOCCO2	161
Cc1nc(OCc2c(C)noc2C)c2ccccc2n1	8
O=C(CN1C(=O)c2cccc3cccc(c23)C1=O)N1CCOCC1	-8
COc1ccc(CNC(=O)CN2C(=O)C3C4C=CC(C4)C3C2=O)cc1 (stereo unspecified)	7
CCC(CO)NC1=CC(=O)CCC1 (stereo unspecified)	0
O=C1C(=O)c2ccc(-c3ccccc3)cc2-c2ccccc21	-27
CC(=O)c1cn(CC(=O)NCc2ccc3c(c2)OCO3)c2ccccc12	3
COC(=O)c1ccc(OC)c(CSc2nnc(-c3ccc(C(C)(C)C)cc3)o2)c1	508*
N#C/C(=C(/O)C(Cl)c1ccccc1)c1nc2ccccc2s1 (stereo unspecified)	-3
N#Cc1c(NC(=O)c2cccnc2)sc2c1CCC2	6
O=S(=O)(NC1CCCCC1Nc1ccccc1)c1ccccc1 (stereo unspecified)	-3
Cc1nn(-c2ccccc2)c(C)c1/C=N/NC(=O)c1cc(-c2ccccc2)n[nH]1	125*
COc1ccc(S(=O)(=O)N(C)CC(=O)N2CCOCC2)cc1	-7
CSc1nc(C)cc(/C=C\c2ccccc2)c1C#N	107
SMILES	Insulin prom act
Cc1csc(NC(=O)c2cc3c(C)nn(Cc4ccccc4Cl)c3s2)n1	-8
Clc1ccc(-c2noc(CCCOc3ccccc3)n2)cc1	8
CC(C)CN1C(=O)/C(=C/c2cccs2)NC1=S	431*
CCNC(=O)CN(C1CCCCC1)S(C)(=O)=O	0
CCOCC(=O)Nc1cc(C(=O)OC)cc(C(=O)OC)c1	7
COc1ccc(C(=O)c2sc3nc(-c4ccccc4)ccc3c2N)cc1	207*
Cc1cc(C)cc(NC(=S)N2CCC(N(C)CC3CCCO3)CC2)c1 (stereo unspecified)	0
CCn1c(=O)cc(OCC(=O)Nc2cc(C)ccn2)c2ccccc21	6
O=C(Nc1ccc2c(c1)OCO2)C1CCCCN1S(=O)(=O)c1ccccc1 (stereo unspecified)	-9
CCCNc1c(F)c(F)c2c(C)c3ccccc3nc2c1F	160*
N#CCCN(Cc1cccnc1)C(=S)Nc1ccc(OC(F)F)cc1	109
O=C(CN1CCCCC1)NC(=O)NCc1ccccc1	3
O=C(COC(=O)c1ccccc1OCc1ccc(Cl)cc1)NC1CC1	-8
O=C(NCc1ccccn1)C1CCCCC1	-2
CCS(=O)(=O)c1ccc(N=Nc2ccc(O)c3ncccc23)c(OC)c1	625*
O=C(COC(=O)CC(c1ccccc1)c1ccccc1)Nc1c(F)cccc1F	-4
CCN(CC)C(=O)CNC(=S)N(CCCN1CCOCC1)Cc1cccs1	-3
Cc1onc(-c2ccccc2)c1C(=O)N1CCCN(C(=O)c2c(-c3ccccc3)noc2C)CC1	-3
Cc1ccc(-c2nc(CN3CCCCC3)cc(CN3CCCCC3)c2O)cc1	7
CCC(=O)N1CCc2cc(S(=O)(=O)NCCCOC)ccc21	0
CCN(C(=O)c1cc(Cl)ccc1OC)c1ccccc1C	543*
CCO/N=C(\C)c1c(O)c2ccccc2n(C)c1=O	4
CCN1/C(=C\c2ccc3cc(C)ccc3[n+]2CC)Sc2cc(C)c(C)cc21	413*
Cc1cc2c(c(SCC#N)n1)C(=O)OC2	4
COC(=O)c1cc2sccc2n1CC(=O)N1CCCc2ccccc21	193*
SMILES	Insulin prom act
O=C(O/N=C/c1cccc([N+](=O)[O-])c1)C1CC1	209*
CC(C)CN1C(=O)/C(=C(/C#N)C(=O)NC2CCCCC2)c2ccccc21	8
CCc1ccc(S(=O)(=O)/N=C2\C=CC(=O)c3ccccc32)cc1	327*
CCOC(=O)c1oc2ccccc2c1NC(=O)COC	123
COCCCNC(=O)C1CC(=O)N(Cc2ccc(OC)cc2)C1 (stereo unspecified)	3
O=C(Nc1cc(N2CCOCC2)ncn1)NC1(C(F)(F)F)Oc2ccccc2O1	43
COc1ccc(C(=O)C2CN(c3ccccc3)CC2c2ccc(Cl)cc2)cc1 (stereo unspecified)	-7
CC(C)(C)c1ccc(S(=O)(=O)N2CCN(c3ncccn3)CC2)cc1	267*
CCOC(=O)c1c(-c2ccccc2)oc2ccc(OC)cc12	0
Cc1onc(-c2c(F)cccc2Cl)c1C(=O)NC(=S)NCc1cccnc1	0
COc1ccc(OC)c(NC(=O)Cc2coc3ccc4ccccc4c23)c1	-7
O=C(COc1cccc(Cl)c1)Nc1ccc(N2CCOCC2)cc1	0
O=C(N1CCOCC1)C1(c2ccccc2)CCCCC1	0
N#Cc1ccccc1Cn1cc(/C=N/Nc2ccc([N+](=O)[O-])cn2)c2ccccc21	400*
COc1ccc(NS(=O)(=O)c2ccc(SC)cc2)c(OC)c1	4
CCC(=O)Nc1ccnc(-c2cccnc2)n1	0
O=c1ccc(-c2ccc([N+](=O)[O-])cc2)nn1-c1ccccc1	-6
COc1cc(/C=N/NC(=O)c2ccncc2)ccc1OC(=O)c1ccc([N+](=O)[O-])cc1	-100
O=C(CN1N=C(c2ccccc2)CCC1=O)NCCCN1CCc2ccccc2C1	3
COCC(=O)OCC(=O)Nc1cc([N+](=O)[O-])ccc1Cl	733*
CC(=O)Nc1ccc(NC(=O)COC(=O)CCc2nc3ccccc3s2)cc1	0
C=CCNC(=S)NNC(=O)C(CCCC)CC(C)(C)O (stereo unspecified)	371
CCCc1cc(=O)oc2cc(Oc3ncccn3)ccc12	154*
Cc1ccc(NC(=O)COC(=O)CCC(=O)c2cccs2)cc1	8
COc1ccc(CCCC(=O)Nc2ccccc2F)cc1	7
SMILES	Insulin prom act
Cc1ccc(CNC(=O)C(Cc2ccccc2)NS(=O)(=O)c2cccs2)cc1 (stereo unspecified)	96*
Cc1cccc(C)c1N(CC(O)Cn1c2ccccc2c2ccccc21)S(C)(=O)=O (stereo unspecified)	89*
COC(=O)c1ccc(-c2nc3ccccc3[nH]2)cc1	-64
O=C(Nc1ccccc1C(=O)NCCc1ccccc1)c1ccco1	0
COc1ccc(NS(=O)(=O)c2ccc(O)c(NC(=O)c3cc4c(C)nn(-c5ccc(F)cc5)c4s3)c2)cc1	-85
CCOc1ccc(N(CC(=O)Nc2ccccc2C(=O)N2CCOCC2)S(=O)(=O)c2ccc(F)cc2)cc1	3
